Experimental data as given in article PMC8360131 (Angewandte Chemie (International Ed. in English), 2021).
Like-named read-outs stand apart in the source and are kept apart here. *1 amine or outer side, *2 acyl side, *3 side chain or, on linkers, in order; H or OH if unused. Where a SMILES comes first, the peptide text is derived from it. [ ]: non-standard residue; d: D form. The star is where a group is joined. X1 = CCC(=O)C[C@H](O)C[C@@H](C)C[C@H](N[*:1])C(=O)[*:2]; Hexenoyl(2E,4S-Me) = CC[C@H](C)/C=C/C(=O)*; Leu(3R-OH) = CC(C)[C@@H](O)[C@H](N)C(=O)O; NH((S)CH(Me)CH2NMe2) = C[C@@H](CN(C)C)N*; Pro(4S-Me) = C[C@@H]1CN[C@H](C(=O)O)C1; NH(1-CH2NMe2-cBu) = CN(C)CC1(N*)CCC1; Oxazole4CO(2-Me) = Cc1nc(C(=O)*)co1; hCha = N[C@@H](CCC1CCCCC1)C(=O)O; NMeL = CN[C@@H](CC(C)C)C(=O)O; Aib = CC(C)(N)C(=O)O; βAla = NCCC(=O)O

How the values were obtained:
[1] = system: bacteria, fungi, and cancer cells; conditions: cited from earlier work
[2] = system: Trypanosoma cruzi (Tulahuen strain C2C4); experiment: T. cruzi assay in L6 cells; format: cell-based; conditions: read-out: T. cruzi; intracellular
[3] = system: T. b. brucei bloodstream forms; experiment: MitoTracker fluorescence microscopy; format: cell-based; conditions: 24 h treatment; 4 and 5 at 40 nM final concentration
Summary of the method: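 Bloodstream-form T. b. brucei (NYsm strain) were exposed to test compound for 24 h, some at 40 nM final concentration. Cells were then incubated with the mitochondrial membrane potential-dependent dye MitoTracker, co-stained with DAPI and anti-ATOM40, and examined by fluorescence microscopy with DIC imaging. Untreated parasites were stained in parallel.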

[4] = system: T. b. brucei bloodstream forms; experiment: TMRE mitochondrial membrane potential assay; format: cell-based
Summary of the method: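 The mitochondrial membrane potential of bloodstream-form T. b. brucei (NYsm) was quantified with the potential-sensitive dye TMRE, before and after test compound treatment. TMRE fluorescence was expressed relative to control parasites. CCCP served as positive control.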

[5] = system: Leishmania donovani axenic amastigotes (strain MHOM/ET/67/L82); experiment: L. donovani axenic amastigotes resazurin assay; format: cell-based
T. brucei [6] = conditions: cited from earlier work
T. brucei [7] = conditions: cited from earlier work; remark: listed apart in the source
[8] = system: T. b. brucei 427 bloodstream forms; experiment: T. b. brucei bloodstream form resazurin IC50 assay; format: cell-based; conditions: read-out: activity on T. b. brucei; 72 h exposure
Plasmodium falciparum = conditions: read-out: IC50 Plasmodium falciparum; cited from earlier work
[9] = system: Leishmania donovani intracellular amastigotes; experiment: L. donovani intracellular amastigotes in macrophages; format: cell-based; conditions: read-out: L. donovani. Macrophage, mouse peritoneal macrophages
[10] = mice; cited from earlier work
Trypanosoma brucei = conditions: read-out: IC50 Trypanosoma brucei; cited from earlier work
[11] = read-out: L. donovani. axenic amastigotes, range in parentheses

## leucinostatin Y
[1]
  activity compared with leucinostatin A: far less active

## Cc1nc(C(=O)N2CCC[C@H]2C(=O)N[C@@H](CCC2CCCCC2)C(=O)N[C@@H](CC(C)C)C(=O)NC(C)(C)C(=O)N[C@@H](CC(C)C)C(=O)N(C)[C@@H](CC(C)C)C(=O)NC(C)(C)C(=O)NC(C)(C)C(=O)NCCC(=O)NC2(CN(C)C)CCC2)co1 [Compound 3] ({Oxazole4CO(2-Me)}-P[hCha]L[Aib]L[NMeL][Aib][Aib][βAla]-{NH(1-CH2NMe2-cBu)})
[2]
  IC50: > 2000 nM
[3]
  MitoTracker mitochondrial staining: no changes
[4]
  TMRE fluorescence relative to control parasites: no changes
[5]; [11]
  IC50: 9260 nM

## leucinostatin B [leucinostatin B (1 b)]
T. brucei [6]; 4×0.3 mg kg^−1 ip
  curative effect: curative effects
T. brucei [6]; 4×1.0 mg kg^−1 ip
  curative effect: curative effects
T. brucei [7]; 4×0.3 mg kg^−1 ip
  mean duration of survival compared to untreated mice: slightly increased
  mice cured: no mice were cured
T. brucei [7]; 4×1.0 mg kg^−1 ip
  mice cured: one of 4 mice was cured
T. brucei [7]; 4×1.0 mg kg^−1 ip, untreated 11.3 days
  mean duration of survival: 28 days

## CCC(=O)C[C@H](O)C[C@@H](C)C[C@H](NC(=O)[C@@H]1C[C@H](C)CN1C(=O)/C=C/[C@@H](C)CC)C(=O)N[C@H](C(=O)NC(C)(C)C(=O)N[C@@H](CC(C)C)C(=O)N[C@@H](CC(C)C)C(=O)NC(C)(C)C(=O)NC(C)(C)C(=O)NCCC(=O)N[C@@H](C)CN(C)C)[C@H](O)C(C)C [leucinostatin A (1 a), leucinostatin A] ({Hexenoyl(2E,4S-Me)}-[Pro(4S-Me)][X1][Leu(3R-OH)][Aib]LL[Aib][Aib][βAla]-{NH((S)CH(Me)CH2NMe2)})
[2]
  IC50: 23 nM
[8]
  IC50: 0.4 nM
[4]
  TMRE fluorescence relative to control parasites: concentration‐dependent decrease
Plasmodium falciparum
  IC50: 0.4 to 0.9 nM
[5]; [11]
  IC50: 1.05 nM
[9]
  IC50: 9.8 nM
[10]
  ip LD50: 1.1 mg/kg
Trypanosoma brucei
  IC50: 2.8 nM

## CCCCCCCCCCCCCCCCOP(=O)([O-])OCC[N+](C)(C)C [miltefosine]
[5]; Leishmania donovani, read-out: L. donovani. axenic amastigotes [nM]
  IC50: 483 nM
